In general, EC50 refers to the midpoint of the concentration-response curve. A lower EC50 goes with an effect from little substance.

7 compounds from ChEMBL document CHEMBL1156910, “Binding of curcumin and its long chain derivatives to the activator binding domain of novel protein kinase C” (Bioorg Med Chem, 2010) can be followed below.

In test [1] the target is Protein kinase C delta type (Homo sapiens, UniProt Q05655). Nature of the test: Binding affinity to GST-tagged PKCdelta expressed in Escherichia coli BL21(DE3) by fluorescence quenching. The gist of the method: (§1)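 Isolated C1B subdomain made in E. coli as GST fusion, purified on glutathione-Sepharose, GST removed by thrombin, then ammonium sulfate precipitation and Superdex 75 gel filtration. Excitation 280 nm, intrinsic emission at 350 nm as (F0-F)/F, Hill fit gives EC50.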

In test [2] the target is T1, Protein kinase C epsilon type (Homo sapiens, UniProt Q02156).
T1 sequence (Q02156 whole entry): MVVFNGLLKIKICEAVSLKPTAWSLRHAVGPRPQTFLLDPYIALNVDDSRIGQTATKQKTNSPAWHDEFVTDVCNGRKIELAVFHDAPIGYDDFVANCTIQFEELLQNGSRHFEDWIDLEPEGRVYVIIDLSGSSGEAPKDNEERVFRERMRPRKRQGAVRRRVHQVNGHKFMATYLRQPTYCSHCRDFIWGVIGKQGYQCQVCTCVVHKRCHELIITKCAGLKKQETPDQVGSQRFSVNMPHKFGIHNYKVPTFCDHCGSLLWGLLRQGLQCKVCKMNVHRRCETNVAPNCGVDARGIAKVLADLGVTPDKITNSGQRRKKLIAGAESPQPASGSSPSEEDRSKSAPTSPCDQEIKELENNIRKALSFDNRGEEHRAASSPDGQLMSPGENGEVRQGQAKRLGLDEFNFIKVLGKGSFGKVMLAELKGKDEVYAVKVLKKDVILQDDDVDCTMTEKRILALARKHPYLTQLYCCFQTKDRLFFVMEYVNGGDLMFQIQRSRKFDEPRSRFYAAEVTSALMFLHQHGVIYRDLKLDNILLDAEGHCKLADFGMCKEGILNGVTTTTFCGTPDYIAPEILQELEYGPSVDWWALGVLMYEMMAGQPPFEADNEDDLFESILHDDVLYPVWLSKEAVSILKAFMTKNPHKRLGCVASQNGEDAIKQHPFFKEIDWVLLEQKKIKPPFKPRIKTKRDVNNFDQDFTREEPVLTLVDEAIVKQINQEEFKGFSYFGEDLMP
Nature of the test: Binding affinity to GST-tagged PKCepsilon expressed in Escherichia coli BL21(DE3) by fluorescence quenching. The essentials:
as §1

Test [3] addresses Protein kinase C theta type (Homo sapiens, UniProt Q04759). Nature of the test: Binding affinity to GST-tagged PKCtheta expressed in Escherichia coli BL21(DE3) by fluorescence quenching. The essentials:
as §1

Each structure is given as a SMILES string.

Protein kinase C theta type, sequence (Q04759 whole entry): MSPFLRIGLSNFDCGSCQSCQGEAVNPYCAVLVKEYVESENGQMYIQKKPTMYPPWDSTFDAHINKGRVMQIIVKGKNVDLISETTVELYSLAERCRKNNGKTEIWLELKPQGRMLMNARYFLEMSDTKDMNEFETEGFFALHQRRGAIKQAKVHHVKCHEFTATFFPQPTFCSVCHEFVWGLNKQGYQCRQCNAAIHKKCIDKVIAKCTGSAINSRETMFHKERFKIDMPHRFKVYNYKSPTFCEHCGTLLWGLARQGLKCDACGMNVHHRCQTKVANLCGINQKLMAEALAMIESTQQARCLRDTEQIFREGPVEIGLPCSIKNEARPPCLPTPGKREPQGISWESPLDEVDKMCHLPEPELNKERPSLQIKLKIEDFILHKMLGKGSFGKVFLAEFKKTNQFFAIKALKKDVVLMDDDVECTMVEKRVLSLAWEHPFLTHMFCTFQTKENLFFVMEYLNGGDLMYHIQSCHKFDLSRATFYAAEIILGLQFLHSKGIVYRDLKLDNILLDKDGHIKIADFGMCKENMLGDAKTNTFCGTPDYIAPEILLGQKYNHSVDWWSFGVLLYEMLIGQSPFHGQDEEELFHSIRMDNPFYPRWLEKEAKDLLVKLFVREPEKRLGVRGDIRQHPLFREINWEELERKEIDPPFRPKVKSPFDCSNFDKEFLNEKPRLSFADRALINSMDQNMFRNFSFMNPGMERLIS
Protein kinase C delta type, sequence (Q05655 whole entry, the tested form may be a part): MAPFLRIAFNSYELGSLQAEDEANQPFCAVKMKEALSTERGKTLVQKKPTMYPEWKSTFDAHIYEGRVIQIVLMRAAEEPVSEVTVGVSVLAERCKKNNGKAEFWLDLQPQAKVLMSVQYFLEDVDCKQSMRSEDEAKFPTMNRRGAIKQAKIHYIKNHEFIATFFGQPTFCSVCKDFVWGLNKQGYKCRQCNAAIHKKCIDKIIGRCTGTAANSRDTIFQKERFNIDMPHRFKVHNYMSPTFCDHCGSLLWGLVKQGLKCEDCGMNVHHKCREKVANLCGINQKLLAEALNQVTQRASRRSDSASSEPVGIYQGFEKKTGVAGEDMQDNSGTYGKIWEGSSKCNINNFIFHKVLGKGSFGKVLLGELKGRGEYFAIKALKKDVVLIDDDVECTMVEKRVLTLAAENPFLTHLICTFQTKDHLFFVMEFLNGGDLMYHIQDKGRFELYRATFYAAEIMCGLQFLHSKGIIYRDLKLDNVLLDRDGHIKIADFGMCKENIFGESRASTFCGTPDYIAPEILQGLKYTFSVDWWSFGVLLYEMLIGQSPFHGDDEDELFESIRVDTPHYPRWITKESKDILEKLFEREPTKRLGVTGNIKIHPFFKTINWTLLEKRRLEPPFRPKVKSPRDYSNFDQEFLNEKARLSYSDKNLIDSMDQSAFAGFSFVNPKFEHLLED

In the case of `CCCCCCCCCCCCCCCCOc1ccc(/C=C/C(O)=C/C(=O)/C=C/c2ccc(O)c(OC)c2)cc1OC`, the EC50 in test [1] worked out at 8.98 µM; in test [2] it was 10.6 µM; in test [3], 5.95 µM.
For `COc1cc(/C=C/C(=O)CC(=O)/C=C/c2ccc(O)c(OC)c2)ccc1O` [CURCUMIN], in that order: 10.7 µM, 8.81 µM and 11.1 µM.
Taken in the same sequence, the figures for `CCCCCCCC/C=C\CCCCCCCC(=O)OC[C@H](CO)OC(=O)CCCCCCC/C=C\CCCCCCCC` were 7.49 µM, 14.3 µM and 8.67 µM.
In test [3], `CCCCCCCC(=O)OC[C@H](CO)OC(=O)CCCCCCC` returned an EC50 of 5.24 µM. That is a single-digit micromolar value.
In the case of `CCCCCCCCCCCCCC(=O)O[C@@H]1[C@@H](C)[C@@]2(O)[C@@H](C=C(CO)C[C@]3(O)C(=O)C(C)=C[C@@H]23)[C@@H]2C(C)(C)[C@]12OC(C)=O` [PHORBOL MYRISTATE ACETATE], the results for the EC50 in test [1], in test [2] and in test [3] were 5.17 µM, 5.56 µM and 3.19 µM, respectively.
Taken in the same sequence, the figures for `O=C(/C=C(O)/C=C/c1ccc(O)c(O)c1)/C=C/c1ccc(O)c(O)c1` were 12.5 µM, 11.1 µM and 6.57 µM.
Taken in the same sequence, the figures for `CCCCCCCCOc1ccc(/C=C/C(O)=C/C(=O)/C=C/c2ccc(O)c(OC)c2)cc1OC` were 8.69 µM, 9.79 µM and 4 µM.
